The results in this text go back to ChEMBL document CHEMBL1781951, “Theonellasterols and conicasterols from Theonella swinhoei. Novel marine natural ligands for human nuclear receptors” (J Med Chem, 2011).

Experiment [1] has as its target T1, Bile acid receptor (Homo sapiens) (UniProt Q96RI1).
T1 sequence (whole entry): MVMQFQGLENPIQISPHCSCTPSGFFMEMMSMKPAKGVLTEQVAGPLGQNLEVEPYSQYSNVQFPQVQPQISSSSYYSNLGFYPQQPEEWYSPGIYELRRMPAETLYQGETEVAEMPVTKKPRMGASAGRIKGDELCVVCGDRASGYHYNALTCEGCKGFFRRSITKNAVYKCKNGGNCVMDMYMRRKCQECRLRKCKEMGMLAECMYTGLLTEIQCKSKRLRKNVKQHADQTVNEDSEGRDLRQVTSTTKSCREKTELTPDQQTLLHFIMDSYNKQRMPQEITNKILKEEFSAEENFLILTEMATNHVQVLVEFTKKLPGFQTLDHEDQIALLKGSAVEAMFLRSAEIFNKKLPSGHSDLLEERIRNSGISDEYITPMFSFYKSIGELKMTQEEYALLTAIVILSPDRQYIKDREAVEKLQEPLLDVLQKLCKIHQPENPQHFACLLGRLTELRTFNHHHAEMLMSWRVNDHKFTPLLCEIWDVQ
The experiment can be described thus: Partial agonist activity at human FXR expressed in human HepG2 cells assessed as induction of transactivation at 10 uM after 18 hrs by luciferase reporter gene assay. Format: functional, cell-based. The method, boiled down: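 HepG2 cells (5 × 10^5 cells/well) were transiently transfected using Fugene HD with pSG5-FXR, pSG5-RXR, pCMV-β-gal and a p(hsp27)-TK-LUC reporter carrying the hsp27 IR1 FXR response element. At 48 h post-transfection, cells were stimulated 18 h with test agent at 10 μM; 10 μM CDCA served as reference. Luciferase was normalized to β-gal; P < 0.05 vs untreated, n = 4.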
On the technique in general: In a reporter assay the amount or activity of a reporter protein is the signal.

In experiment [2] the target is T1, Bile acid receptor (Homo sapiens). The experiment can be described thus: Agonist activity at human FXR expressed in human HepG2 cells assessed as induction of OSTalpha mRNA expression at 50 uM by quantitative RT-PCR analysis. Format: functional, cell-based. The method, boiled down: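 HepG2 cells were primed with 10 μM CDCA alone or with 50 μM test agent. cDNA (50 ng template) was amplified by SYBR Green qPCR with 0.2 μM of each primer over 40 cycles (95/55/72 °C) in triplicate. Expression was normalized to GAPDH and reported as 2^ΔΔCT relative to untreated cells.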

The target is the same in experiment [3]. The experiment can be described thus: Antagonist activity at human FXR expressed in HepG2 cells assessed as inhibition of CDCA-induced transactivation at 50 uM after 18 hrs by luciferase reporter gene assay.

The source made the active and inactive calls. The rule behind the calls is not given here.

For the compound `C=C1[C@@H](O)CC[C@]2(C)C3=C(CC[C@@H]12)[C@]1(O)[C@@H](O)C[C@H]([C@H](C)CC[C@H](CC)C(C)C)[C@@]1(C)C[C@@H]3O`, the result in experiment [1] and in experiment [2] was Active. Further, the inhibition result in experiment [3] is “Active”.
Regarding `C=C1[C@@H](O)CC[C@]2(C)C3=C(CC[C@@H]12)[C@]1(O)[C@@H](O)C[C@H]([C@H](C)CC[C@H](CC)C(C)C)[C@@]1(C)C[C@H]3O`, the outcome in experiment [1] was inactive. Further, the inhibition result in experiment [3] was “inactive”.
In the case of `C=C1[C@@H](O)CC[C@]2(C)C3=CC[C@@]4(C)C(=CC[C@@H]4[C@H](C)CC[C@@H](C)C(C)C)C3=CC[C@@H]12`, the result in experiment [1] was inactive. Moreover, the inhibition entry in experiment [3] is “Active”.
The corresponding values for `C=C1[C@@H](O)CC[C@@]2(C)[C@H]1CCC1=C3[C@H](O)C[C@H]([C@H](C)CC[C@H](CC)C(C)C)[C@@]3(C)CC[C@@]12OC` are “inactive” and “inactive”.
The corresponding values for `C=C1[C@@H](O)CC[C@@]2(C)[C@H]1CCC1=C3[C@H](O)C[C@H]([C@H](C)CC[C@H](CC)C(C)C)[C@@]3(C)CC[C@@]12O` are “inactive” and “Active”.
With `C=C1[C@@H](O)CC[C@@]2(C)[C@H]1C[C@@H](O)C1=C3[C@H](O)C[C@H]([C@H](C)CC[C@H](CC)C(C)C)[C@@]3(C)CC[C@@H]12`, the result in experiment [1] was inactive. Further, the inhibition result in experiment [3] was “Active”.
As to `C=C1[C@@H](O)CC[C@]2(C)C3=CC[C@@]4(C)C(=CC[C@@H]4[C@H](C)CC[C@H](CC)C(C)C)C3=CC[C@@H]12`, the outcome in experiment [1] was inactive. For the same compound, the inhibition entry in experiment [3] is “Active”.
The corresponding values for `C=C1[C@@H](O)CC[C@]2(C)C3=C(CC[C@@H]12)[C@@H]1C(=O)C[C@H]([C@H](C)CC[C@H](CC)C(C)C)[C@@]1(C)CC3` are “inactive” and “Active”.
The corresponding values for `C=C1[C@@H](O)CC[C@@]2(C)[C@H]1CCC1=C3[C@H](O)C[C@H]([C@H](C)CC[C@@H](C)C(C)C)[C@@]3(C)CC[C@@]12O` are “inactive” and “Active”.
